Results pooled from the literature.
Protocols differ between the studies behind these lines.
glgA: glgA (Escherichia coli, UniProt P0A6U8)
CASP7: Caspase-7 (CASP7, Homo sapiens, UniProt P55210)

Cc1nn(C)cc1-c1nc2c(N3CCN(Cc4ccc(Cl)cc4)CC3)c(Cl)cnc2[nH]1 — remaining binding (Dual specificity testis-specific protein kinase 1 (TESK1, Homo sapiens, UniProt Q15569); binding, competition with immobilised ligand; 1 µM): 87%
OC[C@H]1NC[C@@H](O)[C@@H]1O — activity vs control (glgA; enzyme activity, inhibitor; 500 µM): 72%
O=C(Nc1cccnn1)N1CCN([C@@H]2CCOc3cc(C(F)(F)F)ccc32)CC1 — inhibition (Alpha-2B adrenergic receptor (ADRA2B, Homo sapiens, UniProt P18089); ligand displacement; 20 µM): 45%
Nc1ncnc2c1ncn2[C@@H]1O[C@H](COP(=O)(O)OP(=O)(O)O[C@H]2O[C@H](CO)[C@@H](O)[C@H](O)[C@H]2O)[C@@H](O)[C@H]1O — Km (glgA; enzyme activity, substrate): 420 µM
CN(C)C(=O)COC(=O)Cc1ccc(OC(=O)c2ccc(NC(=N)N)cc2)cc1 — inhibition (CASP7; enzyme activity, inhibitor; 10 µM): 0%
CCN(CC)CCCC[C@H](NC(=O)[C@H](CC(C)C)NC(=O)[C@H](C)NC(=O)[C@H](Cc1ccccc1)NC(=O)c1ccc(C(C)(C)C)cc1)C(=O)N[C@@H](CO)C(=O)OC — ΔTm (CREB-binding protein (CREBBP, Homo sapiens, UniProt Q92793); thermal stability, DSF; 25 µM): 0.35 °C
C=CC(=O)N1CCC[C@@H](n2nc(-c3ccc(Oc4ccccc4)cc3)c3c(N)ncnc32)C1 — remaining signal (Dual specificity tyrosine-phosphorylation-regulated kinase 1B (DYRK1B, Homo sapiens, UniProt Q9Y463); cell-free assay; 0.1 µM): 195%
C#Cc1n[nH]c2c(-c3cn(C(C)c4ccccn4)c(=O)[nH]c3=O)cc(F)cc12 (stereo not shown) — inhibition (Phosphatidylinositol 4,5-bisphosphate 3-kinase catalytic subunit gamma isoform (PIK3CG, Homo sapiens, UniProt P48736); enzyme activity, inhibitor; 1 µM): 14.7%
CC(=O)N[C@@H](CC(=O)O)C(=O)N[C@@H](CC(N)=O)C(=O)N[C@@H](CC(C)C)C(=O)N[C@H](C=O)CC(=O)O — inhibition (CASP7; enzyme activity, inhibitor; 50 nM): 43%
CSCC[C@H](NC(=O)[C@@H](NC(=O)[C@@H](N)Cc1ccc(O)cc1)C(C)C)C(=O)NCC(=O)N[C@@H](Cc1c[nH]cn1)C(=O)O — Emax (Melanocyte-stimulating hormone receptor (Mc1r, Mus musculus, UniProt Q01727); cAMP, agonist; HEK293): 60%
N=C(N)c1ccc2cc(OC(=O)c3ccc(N=C(N)N)cc3)ccc2c1 — inhibition (Ubiquitin carboxyl-terminal hydrolase isozyme L3 (UCHL3, Homo sapiens, UniProt P15374); enzyme activity, inhibitor; 10 µM): 6%
COc1ncccc1-c1cnn2ccc(N3CCN(C(=O)OC(C)C)CC3)nc12 — remaining binding (Mitogen-activated protein kinase kinase kinase 15 (MAP3K15, Homo sapiens, UniProt Q6ZN16); binding, competition with immobilised ligand; 1 µM): 86%
Nc1ncc(-c2nc(N3CCOCC3)nc(N3CCOCC3)n2)c(C(F)F)n1 — remaining signal (5-hydroxytryptamine receptor 1B (Htr1b, Rattus norvegicus, UniProt P28564); cell-free assay, radioligand; 10 µM): 115%
